In PubChem BioAssay:
Calls of active or inactive are those of the source.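 How the source made its calls, unless noted: active means viability at or below 30% in both replicate assays; inconclusive means viability at or below 30% in just one of the two assays; inactive means the rest.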

Experiments:
[1] = Her2 expression decrease, cell viability multiplex – SKBR3 breast tumor cells, AlphaScreen, ATP viability, primary screen (AID 461;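 active means Her2 level under about 52% in both replicate screens, with viability over 70% of control, limit read from the data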;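 on Her2 level: lower value means less Her2 protein in the cells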;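 on viability: percent of carrier control wells set as 100% viability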); settings: SKBR3 Her2 protein level, 18-24 h, measured here: SKBR3 viability, ATP luminescence, at 10 µM
[2] = target: Receptor tyrosine-protein kinase erbB-2 (Homo sapiens) (UniProt P04626); experiment: as above; settings: 18-24 h, at 10 µM, stronger effect = lower value
Sequence of Receptor tyrosine-protein kinase erbB-2 (Homo sapiens) (P04626 whole entry, looked up): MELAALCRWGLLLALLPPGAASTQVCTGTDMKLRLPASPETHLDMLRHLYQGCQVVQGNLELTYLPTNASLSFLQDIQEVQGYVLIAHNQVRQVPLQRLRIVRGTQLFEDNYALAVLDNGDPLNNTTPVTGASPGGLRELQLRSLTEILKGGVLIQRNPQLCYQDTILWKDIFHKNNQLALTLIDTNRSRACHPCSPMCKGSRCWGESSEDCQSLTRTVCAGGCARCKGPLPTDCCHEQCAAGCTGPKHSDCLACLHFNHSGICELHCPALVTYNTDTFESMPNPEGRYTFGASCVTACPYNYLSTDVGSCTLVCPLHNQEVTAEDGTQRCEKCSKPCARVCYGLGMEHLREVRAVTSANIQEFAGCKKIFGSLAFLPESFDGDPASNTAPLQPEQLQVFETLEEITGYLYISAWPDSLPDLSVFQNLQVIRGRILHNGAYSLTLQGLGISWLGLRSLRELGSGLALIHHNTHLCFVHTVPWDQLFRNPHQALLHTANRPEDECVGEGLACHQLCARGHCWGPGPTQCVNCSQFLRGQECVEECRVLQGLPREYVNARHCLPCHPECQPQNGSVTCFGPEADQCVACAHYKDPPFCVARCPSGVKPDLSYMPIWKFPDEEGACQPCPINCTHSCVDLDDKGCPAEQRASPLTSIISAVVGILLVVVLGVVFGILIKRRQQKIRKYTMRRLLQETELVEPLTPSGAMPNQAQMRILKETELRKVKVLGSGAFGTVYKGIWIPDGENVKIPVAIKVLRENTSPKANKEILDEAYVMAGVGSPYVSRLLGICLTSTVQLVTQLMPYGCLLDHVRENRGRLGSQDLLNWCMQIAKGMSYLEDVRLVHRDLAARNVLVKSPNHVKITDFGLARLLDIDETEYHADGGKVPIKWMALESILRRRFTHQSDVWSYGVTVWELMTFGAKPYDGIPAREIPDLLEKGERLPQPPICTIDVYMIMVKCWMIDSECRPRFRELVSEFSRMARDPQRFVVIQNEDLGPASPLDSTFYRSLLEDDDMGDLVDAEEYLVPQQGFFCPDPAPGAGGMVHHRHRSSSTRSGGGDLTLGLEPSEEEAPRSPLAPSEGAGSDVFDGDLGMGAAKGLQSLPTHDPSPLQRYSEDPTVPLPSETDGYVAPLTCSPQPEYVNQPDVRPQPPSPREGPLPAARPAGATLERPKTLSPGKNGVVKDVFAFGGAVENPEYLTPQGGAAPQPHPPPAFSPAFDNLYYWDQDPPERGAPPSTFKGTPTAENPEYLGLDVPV

[3] = reduced viability of SK-BR-3 breast cancer cells – cell-based, 24 h, human, pilot screen (AID 572;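 active means viability at or below 10% of carrier control in both of two separate runs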;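 further: compound exposure lasted between 18 and 24 h rather than exactly 24 h; 100% = carrier-treated control wells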); settings: SK-BR-3 viability, CellTiter-Glo luminescence, at 10 µM, stronger effect = lower value
[4] = HUVEC growth inhibition – cell-based, human, primary screen (AID 575); settings: HUVEC proliferation, CellTiter-Glo luminescence, 72 h; at 10 µM; stronger effect = lower value;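 further: 100% = median of untreated cell wells with 0.1% DMSO on each plate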
Outline: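 Assay system: Primary human umbilical vein endothelial cells | Quantity: 1250 cells per well | Medium: Supplemented EBM, 2% fetal bovine serum | Detection: CellTiter-Glo luminescence measuring cellular ATP | Read-out: % viability vs DMSO wells | Plate: Collagen-coated 384-well format | Times: 72 h exposure, 37 °C, 5% CO2, 30 min RT equilibration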

[5] = H69AR cell proliferation blockers – human, duplicate replicates, primary screen (AID 580;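 active means viability at or under a set limit in both replicates, limit being median viability minus 3 SD, cut at about 48% in these data, passing the limit was not always enough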;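 further: 100% = mean luminescence of untreated wells and 0% = no signal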); settings: H69AR lung tumor cells viability, ATP luminescence, 72 h; at 10 µM; stronger effect = lower value
[6] = MRP1 drug-resistance reversers in H69AR cells – cell-based, doxorubicin co-treatment, pilot screen (AID 601;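 active means viability loss from added drug above about 55%, and viability with drug at most 40%, in both replicates, limit read from the data, passing the limit was not always enough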); settings: CellTiter-Glo, 72 h, at 10 µM; for differential viability (reversal): stronger effect = higher value
[7] = yeast transport mutant growth inhibition pilot in 384-well plates, post-Golgi transport modulator project (AID 636; in the data active means inhibition above about 31%); settings: absorbance 615 nm, about 18 h, stronger effect = higher value
[8] = growth suppression of yeast trafficking mutant, preliminary HTS, modulators of trafficking downstream of Golgi apparatus project, 1536-format plate, OD 615 nm (AID 637; in the data active means inhibition above about 30%); settings: yeast transport mutant growth, absorbance 615 nm, 18 h; stronger effect = higher value
[9] = H69AR cells + 2 uM doxorubicin, measured here: viability with 2 uM doxorubicin, stronger effect = lower value
[10] = H69AR cells, compound alone cytotoxicity

SMILES	viability [1]	Her2 level [2]	viability [3]	viability [4]	viability [5]	differential viability (reversal) ([6]; H69AR cells + 2 uM doxorubicin)	viability [6, 9]	viability [6, 10]	inhibition [7]	inhibition [8]
N#Cc1cc2sc3nnc(-c4ccncc4)n3c2cc1C#N	112%	35.5% (active)	112% (inactive)	37.8% (inactive)	32.3% (active)	-18.2% (inactive)	50.5%	32.3%	-1.71% (inactive)	7.94% (inactive)
Cc1cccc(C2c3c(n(C)c(=O)n(C)c3=O)N=C3c4ccccc4C(=O)C32)c1 (stereo not given)	101%	82.5% (inactive)	101% (inactive)	43.8% (inactive)	24.3% (active)	-9.63% (inactive)	34%	24.3%	-7.47% (inactive)	0.32% (inactive)
CN(C(=O)c1ccccc1Cl)c1ccccc1	93.5%	83.5% (inactive)	93.5% (inactive)	92.8% (inactive)	106% (inactive)	23.6% (inactive)	82%	106%	-8.63% (inactive)	0.95% (inactive)
Cc1ccc(C)c(N2CCN(C(=O)C3CCN(S(=O)(=O)c4c(C)noc4C)CC3)CC2)c1	104%	72% (inactive)	104% (inactive)	74.8% (inactive)	83.4% (inactive)	27.8% (inactive)	55.6%	83.4%	-2.89% (inactive)	-3.97% (inactive)
CC(=O)Nc1ccc(S(=O)(=O)N2CCN(C(C)CCc3ccccc3)CC2)cc1 (stereo not given)	74%	98.5% (inactive)	74% (inactive)	97.8% (inactive)	96.6% (inactive)	5.17% (inactive)	91.4%	96.6%	-4.8% (inactive)	-1.29% (inactive)
CCCNc1nc2c(c(=O)n(C)c(=O)n2C)n1Cc1cccc(C)c1	87.5%	85% (inactive)	87.5% (inactive)	83.7% (inactive)	95.6% (inactive)	-5.19% (inactive)	101%	95.6%	-4.25% (inactive)	-3.97% (inactive)
Cn1c(-c2ccccc2)c(CCO)c2ccccc21	97%	78.5% (inactive)	97% (inactive)	114% (inactive)	94.7% (inactive)	-2.71% (inactive)	97.4%	94.7%	-0.79% (inactive)	-2.9% (inactive)
COCCNC(=O)C(c1ccc(C)o1)N(Cc1ccc(F)cc1)C(=O)Cn1nnc2ccccc21 (stereo not given)	89.5%	95% (inactive)	89.5% (inactive)	95.7% (inactive)	97.8% (inactive)	3.14% (inactive)	94.7%	97.8%	6.62% (inactive)	-1.31% (inactive)
O=C(Cn1nnc(-c2ccc(CN3CCOCC3)cc2)n1)NC1CCCCC1	108%	104% (inactive)	108% (inactive)	106% (inactive)	101% (inactive)	4.09% (inactive)	97.1%	101%	-5.73% (inactive)	3.28% (inactive)
COc1cc2c(cc1OC)-c1cc(OCc3cccnc3)nc(=O)n1CC2	92%	106% (inactive)	92% (inactive)	99.7% (inactive)	92.9% (inactive)	2.05% (inactive)	90.8%	92.9%	-3.73% (inactive)	9.19% (inactive)
CC(=O)c1ccc(OC(=O)c2cccs2)cc1	86%	94.5% (inactive)	86% (inactive)	94.1% (inactive)	105% (inactive)	-5.42% (inactive)	110%	105%	-3.11% (inactive)	3.61% (inactive)
c1ccc(Cc2nnc3n2CCCCC3)cc1	99%	90% (inactive)	99% (inactive)	93.9% (inactive)	99.2% (inactive)	1.42% (inactive)	97.7%	99.2%	-7.2% (inactive)	0.82% (inactive)
CC1=C(C)[N+](=O)C2CCCCC2N1[O-] (stereo not given)	89%	112% (inactive)	89% (inactive)	104% (inactive)	94.4% (inactive)	9.79% (inactive)	84.6%	94.4%	-5.97% (inactive)	-9.34% (inactive)
COc1ccc2nc(SCC(=O)NC(C)C)[nH]c2c1	104%	106% (inactive)	104% (inactive)	102% (inactive)	96.4% (inactive)	4.97% (inactive)	91.4%	96.4%	3.25% (inactive)	-10.8% (inactive)
